Test results: ChEMBL document CHEMBL1629511, “Naphthylchalcones induce apoptosis and caspase activation in a leukemia cell line: The relationship between mitochondrial damage, oxidative stress, and cell death” (Bioorg Med Chem, 2010)
Active and inactive are the calls of the source. The rule behind the calls is not given here.

Columns and labels:
L1210 [1] = assay: Induction of apoptosis in mouse L1210 cells assessed as increase in GSH level at IC50 concentration measured after 24 hrs; assay type: functional, cell-based
How it was run: (§1)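 Homogenates came from 3 × 10⁶ L1210 cells after 24 h treatment (phosphate/NaCl/Triton lysis, sonication, 10,000 rpm spin). Total glutathione was measured by the glutathione reductase recycling method (50 µg protein, 75 µM DTNB, 120 µM NADPH, 4 U/ml GR) at 405 nm against a GSH standard. GSSG = (TG − GSH)/2. Values were protein-normalized and given as % of control.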

L1210 [2] = assay: Induction of apoptosis in mouse L1210 cells assessed as increase in caspase 3 activity at IC50 concentration after 2 to 4 hrs; assay type: functional, cell-based
How it was run: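 3 × 10⁶ L1210 cells were treated for 2 or 4 h at 37 °C, then lysed in HEPES pH 7.4 buffer with protease inhibitors, CHAPS and DTT. Extract (50 µg protein) was incubated with 10 µM Ac-DEVD-AMC for 2 h at 37 °C. AMC fluorescence was read at ex 380/em 465 nm, blank-subtracted, and expressed per hour per µg protein (Lowry).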

L1210 [3] = assay: Cytotoxicity against mouse L1210 cells after 72 hrs by MTT assay; assay type: functional, cell-based; details: L1210, 72 h
L1210 [4] = assay: Induction of apoptosis in mouse L1210 cells assessed as increase in glutathione reductase activity at IC50 concentration measured after 24 hrs; assay type: functional, cell-based
L1210 [5] = assay: Induction of apoptosis in mouse L1210 cells assessed as increase in GSSG level at IC50 concentration measured after 24 hrs; assay type: functional, cell-based; how it was run: as §1
L1210 [6] = assay: Cytotoxicity against mouse L1210 cells after 48 hrs by MTT assay; assay type: functional, cell-based; details: L1210, 48 h
How it was run: (§2)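 MTT assay on L1210 or CEM cells grown in DMEM with 10% heat-inactivated FBS. Cells were seeded at 1 × 10⁵/well for 24 h or 5 × 10⁴/well for 48 h, in triplicate, with 1–100 µM compound (DMSO ≤1%). MTT was added for 2 h at 37 °C, formazan dissolved in DMSO, and A540 read. IC50 came from a Hill concentration–response fit.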

CCRF-CEM [7] = assay: Cytotoxicity against human CEM cells after 48 hrs by MTT assay; assay type: functional, cell-based; how it was run: as §2
L1210 [8] = assay: Cytotoxicity against mouse L1210 cells after 24 hrs by MTT assay in presence of superoxide dismutase; assay type: functional, cell-based; details: L1210, 24 h
How it was run: (§3)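 L1210 cells at 1 × 10⁵/well were exposed for 24 h to 1–100 µM compound together with catalase 5000 U/ml, SOD 250 U/ml or Trolox 200 µM. Additive-only controls were run in parallel. Viability was read by MTT (2 h, formazan in DMSO, A540) in triplicate.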

L1210 [9] = assay: Induction of apoptosis in mouse L1210 cells assessed as increase in glutathione S-transferase activity at IC50 concentration measured after 24 hrs; assay type: functional, cell-based
How it was run: (§4)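 Homogenates came from 6 × 10⁶ L1210 cells after 24 h treatment. GPx was measured with 150 µg protein as NADPH loss at 340 nm. Catalase followed Aebi with 60 µg protein. GST was measured as the GSH–CDNB conjugate at 340 nm. Activities were protein-normalized and given as % of control.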

CCRF-CEM [10] = assay: Cytotoxicity against human CEM cells after 24 hrs by MTT assay; assay type: functional, cell-based; how it was run: as §2
L1210 [11] = assay: Induction of apoptosis in mouse L1210 cells assessed as decrease in mitochondrial membrane potential at IC50 concentration after 4 hrs using JC-1 staining by spectrofluorimetric analysis; assay type: functional, cell-based
How it was run: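 L1210 cells at 5 × 10⁵/well were treated for 4 h, then stained with JC-1 (10 µg/ml) for 20 min at 37 °C, washed and resuspended in PBS. Fluorescence was read with excitation at 488 nm and emission at 590/527 nm. The red/green ratio is expressed relative to control (100%).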

L1210 [12] = assay: Induction of apoptosis in mouse L1210 cells assessed as increase in catalase activity at IC50 concentration measured after 24 hrs; assay type: functional, cell-based; how it was run: as §4
CCRF-CEM [13] = assay: Cytotoxicity against human CEM cells after 72 hrs by MTT assay; assay type: functional, cell-based
L1210 [14] = assay: Induction of apoptosis in mouse L1210 cells assessed as increase in glutathione peroxidase activity at IC50 concentration measured after 24 hrs; assay type: functional, cell-based; how it was run: as §4
L1210 [15] = assay: Cytotoxicity against mouse L1210 cells after 24 hrs by MTT assay in presence of catalase; assay type: functional, cell-based; details: L1210, 24 h; how it was run: as §3
L1210 [16] = assay: Induction of apoptosis in mouse L1210 cells assessed as increase in total glutathione level at IC50 concentration measured after 24 hrs; assay type: functional, cell-based; how it was run: as §1
L1210 [17] = assay: Induction of ROS production in mouse L1210 cells at IC50 concentration after 4 hrs
L1210 [18] = assay: Induction of lipid peroxidation in mouse L1210 cells at IC50 concentration after 24 hrs by TBARS method; assay type: functional, cell-based
How it was run: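 Homogenates came from 4 × 10⁶ L1210 cells after 24 h treatment. 400 µg protein was mixed with 60 mM Tris–HCl pH 7.4, 0.1 mM DPTA, TCA and 0.73% TBA, boiled 2 h, cooled and centrifuged. A535 was converted to nmol TBARS per µg protein using the MDA extinction coefficient.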

L1210 [19] = assay: Induction of apoptosis in mouse L1210 cells assessed as decrease in intracellular ATP concentration at IC50 concentration measured up to 24 hrs; assay type: functional, cell-based
How it was run: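 Intracellular ATP: 1 × 10⁶ L1210 cells were treated for up to 24 h. Extracts were made in 1.25% trichloroacetic acid, kept on ice 30 min, neutralized with 1 M Tris–acetate pH 7.5 and centrifuged. Luciferin–luciferase bioluminescence was read and normalized to the cell death percentage over the incubation.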

L1210 [20] = assay: Cytotoxicity against mouse L1210 cells after 24 hrs by MTT assay in presence of Trolox; assay type: functional, cell-based; details: L1210, 24 h; how it was run: as §3
L1210 [21] = assay: Induction of apoptosis in mouse L1210 cells assessed as DNA fragmentation at IC50 concentration after 24 hrs by agarose gel electrophoresis analysis; assay type: functional, cell-based
How it was run: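 3 × 10⁶ L1210 cells were treated for 24 h, washed with cold PBS, then lysed in EDTA/Tris pH 8.0/NP-40/proteinase K buffer at 50 °C for 2 h. DNA was ethanol-precipitated, washed, treated with RNase A at 37 °C for 1 h and resolved by agarose gel electrophoresis beside a size standard.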

L1210 [22] = assay: Cytotoxicity against mouse L1210 cells after 24 hrs by MTT assay; assay type: functional, cell-based; details: L1210, 24 h; how it was run: as §2

Row | SMILES | Activity (L1210 [1]) | Activity (L1210 [2]) | IC50 (L1210 [3]) [µM] | Activity (L1210 [4]) | Activity (L1210 [5]) | IC50 (L1210 [6]) [µM] | IC50 (CCRF-CEM [7]) [µM] | IC50 (L1210 [8]) [µM] | Activity (L1210 [9]) | IC50 (CCRF-CEM [10]) [µM] | Activity (L1210 [11]) | Activity (L1210 [12]) | IC50 (CCRF-CEM [13]) [µM] | Activity (L1210 [14]) | IC50 (L1210 [15]) [µM] | Activity (L1210 [16]) | Activity (L1210 [17]) | Activity (L1210 [18]) | Activity (L1210 [19]) | IC50 (L1210 [20]) [µM] | further results
1 | O=C(/C=C/c1cccc([N+](=O)[O-])c1)c1ccc2ccccc2c1 | inactive | Active | 14 | Active | Active | 13 | 11 | 20 | Active | 11 | Active | inactive | 4 | Active | 45 | Active | Active | Active | Active | 20 | Activity (L1210 [21]): Active; IC50 (L1210 [22]): 24 µM
2 | O=C(/C=C/c1ccccc1)c1ccc2ccccc2c1 | Active | Active | 17 | Active | Active | 20 | 14 | 31 | Active | 12 | inactive | inactive | 5 | Active | 58 | Active | Active | Active | Active | 39 | Activity (L1210 [21]): Active; IC50 (L1210 [22]): 37 µM
3 | O=C(/C=C/c1cccc(Cl)c1)c1ccc2ccccc2c1 | inactive | Active | 10 | Active | Active | 23 | 12 | 30 | Active | 11 | Active | inactive | 6 | Active | 51 | Active | Active | Active | Active | 34 | Activity (L1210 [21]): Active; IC50 (L1210 [22]): 38 µM
